Experimental data: article PMC8935478 (Journal of medicinal chemistry, 2021)

What was measured:
MV4;11 = assay: Cell growth inhibition, CellTiter-Glo; assay type: cell-based, human
MOLM-13 = assay: Cell growth inhibition, CellTiter-Glo; assay type: cell-based
[1] = test system: HOXA9 mRNA in MV4;11 cells; assay: qRT-PCR gene expression in MV4; assay type: cell-based, human; conditions: 24h of treatment
Outline: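 Total RNA from in vitro-grown cells isolated with RNeasy. cDNA made with a High-Capacity reverse transcription kit. TaqMan gene expression assays with gene-specific primers amplified HOXA9, MEIS1, ITGAM, GAPDH and HPRT1. Relative transcript levels calculated by the comparative Ct method.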

[2] = test system: MV4;11 subcutaneous tumors; assay: MV4; assay type: in vivo, mice; conditions: 100 mg/kg daily for 26 days, oral gavage; 157 mm^3 at the beginning of the treatment
Outline: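 Female C.B-17 SCID mice (5–6 weeks) implanted sc in the right flank with 5×10^6 MV4;11 cells in 1:1 Matrigel. Randomized once tumors reached the target volume. Dosed once daily by oral gavage at 10 ml/kg; vehicle 0.5% MC (400cP) + 0.2% Tween 80 (w/w). Body weight recorded daily. Calipers three times weekly; volume = 0.5×W×W×L; mean ± SEM. Regrowth followed to day 45 after treatment start.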

Structure (SMILES): C=CC(=O)N1C[C@@H]2C[C@H]1CN2S(=O)(=O)c1ccc(N2CC(CN3CCC([C@@](CN4CCC4)(c4cccc(F)c4)[C@H]4CCC[C@@H]4NC(=O)OC)CC3)(OC)C2)cc1 [Compound 24, Methyl ((1S,2R)-2-(1-(1-((1-(4-(((1S,4S)-5-acryloyl-2,5-diazabicyclo[2.2.1]heptan-2-yl)-sulfonyl)phenyl)-3-methoxyazetidin-3-yl)methyl)piperidin-4-yl)-2-(azetidin-1-yl)-1-(3-fluoro-phenyl)ethyl)cyclopentyl)carbamate]
- Fold more potent than compound 20 (MV4;11; MV4;11): 8–10 fold
- Fold more potent than stereoisomer compound 25 (MV4;11; MV4;11, ratio of IC50): 40 fold
- Fold more potent than compound 20 (MOLM-13; MOLM-13): 8–10 fold
- Fold more potent than stereoisomer compound 25 (MOLM-13; MOLM-13, ratio of IC50): 9 fold
- Concentration as low as which HOXA9 gene expression is effectively modulated [1]: 10 nM
- Average tumor volume on day 26 of the treatment [2]: 106 mm^3

Structure (SMILES): C=CC(=O)N1CC(S(=O)(=O)c2ccc(N3CC(CN4CCC([C@@](CN5CCC5)(c5cccc(F)c5)[C@H]5CCC[C@@H]5NC(=O)OC)CC4)(OC)C3)cc2)C1 [Compound 20, Methyl ((1S,2R)-2-(1-(1-((1-(4-((1-acryloylazetidin-3-yl)sulfonyl)phenyl)-3-methoxyazetidin-3-yl)methyl)piperidin-4-yl)-2-(azetidin-1-yl)-1-(3-fluorophenyl)ethyl)cyclopentyl)carbamate]
- Fold less potent than compound 19 in inhibiting growth (MV4;11; MV4;11, ratio of IC50): 49 fold
- Fold less potent than compound 19 in inhibiting growth (MOLM-13; MOLM-13, ratio of IC50): 8 fold

Structure (SMILES): CCC(=O)N1C[C@@H]2C[C@H]1CN2S(=O)(=O)c1ccc(N2CC(CN3CCC([C@@](CN4CCC4)(c4cccc(F)c4)[C@H]4CCC[C@@H]4NC(=O)OC)CC3)(OC)C2)cc1 [Compound 26, Methyl ((1S,2R)-2-(2-(azetidin-1-yl)-1-(3-fluorophenyl)-1-(1-((3-methoxy-1-(4-(((1S,4S)-5-propionyl-2,5-diazabicyclo[2.2.1]heptan-2-yl)sulfonyl)phenyl)azetidin-3-yl)methyl)piperidin-4-yl)ethyl)cyclopentyl)carbamate]
- Times less potent than 24 in inhibition of cell growth (MV4;11; MV4;11): > 10 times
- Times less potent than 24 in inhibition of cell growth (MOLM-13; MOLM-13): > 10 times

Structure (SMILES): C=CC(=O)N1CCC[C@@H](S(=O)(=O)c2ccc(N3CC(CN4CCC([C@@](CN5CCC5)(c5cccc(F)c5)[C@H]5CCC[C@@H]5NC(=O)OC)CC4)(OC)C3)cc2)C1 [Compound 23, Methyl ((1S,2R)-2-(1-(1-((1-(4-(((R)-1-acryloylpiperidin-3-yl)sulfonyl)phenyl)-3-methoxy-azetidin-3-yl)methyl)piperidin-4-yl)-2-(azetidin-1-yl)-1-(3-fluorophenyl)ethyl)cyclopentyl)-carbamate]
- Times more potent than compound 21 (MV4;11; MV4;11): 2 times
- Times more potent than compound 21 (MOLM-13; MOLM-13): 2 times

Structure (SMILES): C=CC(=O)N1CCC[C@H](S(=O)(=O)c2ccc(N3CC(CN4CCC([C@@](CN5CCC5)(c5cccc(F)c5)[C@H]5CCC[C@@H]5NC(=O)OC)CC4)(OC)C3)cc2)C1 [Compound 22, Methyl ((1S,2R)-2-(1-(1-((1-(4-(((S)-1-acryloylpiperidin-3-yl)sulfonyl)phenyl)-3-methoxy-azetidin-3-yl)methyl)piperidin-4-yl)-2-(azetidin-1-yl)-1-(3-fluorophenyl)ethyl)-cyclopentyl)carbamate]
- Times more potent than compound 21 (MV4;11; MV4;11): 2 times
- Times more potent than compound 21 (MOLM-13; MOLM-13): 2 times

Structure (SMILES): COC(=O)N[C@H]1CCC[C@@H]1[C@](CN1CCC1)(c1cccc(F)c1)C1CCN(CC2(OC)CN(c3ccc(S(=O)(=O)C4CN(C(=O)/C=C/CN(C)C)C4)cc3)C2)CC1 [Compound 19, Methyl ((1S,2R)-2-(2-(azetidin-1-yl)-1-(1-((1-(4-((1-((E)-4-(dimethylamino)but-2-enoyl)-azetidin-3-yl)sulfonyl)phenyl)-3-methoxyazetidin-3-yl)methyl)piperidin-4-yl)-1-(3-fluorophenyl)ethyl)cyclopentyl)carbamate]
- Fold more potent than compound 17 in inhibiting proliferation (MV4;11; MV4;11, ratio of IC50): 72 fold
- Fold more potent than compound 17 in inhibiting proliferation (MOLM-13; MOLM-13, ratio of IC50): 9 fold
